Data set [1] concerns Plasmodium falciparum. Description: Antimalarial activity as schizonticidal activity after 48 hrs against chloroquine-sensitive Plasmodium falciparum 3D7. Conditions: 3D7, 48 h. It counts as functional. In outline:
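3D7 ring stages synchronized with 5% sorbitol; 3% cell suspension at 1% parasitaemia added to duplicate wells of diluted compound (DMSO stock 5 mg/mL, diluted in RPMI). Incubated at 37 °C under CO2 for more than 40 h. Giemsa-stained thin smears counted by light microscopy; MIC = lowest concentration giving 100% inhibition of schizont maturation against untreated control.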

In another data set the test system is Plasmodium yoelii. Description: Antimalarial activity as reduced parasitaemia against chloroquine-resistant Plasmodium yoelii infected Swiss mice (Mus musculus) at 100 mg/kg peroral dose for 4 days. It counts as functional. Also noted: scale not given: the % may be the effect or the level left. Particulars: route oral.
For data set [2], the system named is Plasmodium yoelii nigeriensis. Description: Antimalarial activity as reduced parasitaemia against Plasmodium yoelii nigeriensis MDR infected Swiss mice (Mus musculus) at 100 mg/kg peroral dose […]. It counts as functional. Also noted: scale not given: the % may be the effect or the level left. Particulars: route oral. In outline:
(§1)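 Swiss mice (25 g, either sex), five per group, infected with 1 × 10^6 parasitized cells on day 0. Aqueous suspension given orally from day 0 to day 4; vehicle-only group as control. Parasitaemia read from tail-vein thin blood smears, reported as mean % parasitaemia on day 4 and day 7.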

The test system of data set [3] is Plasmodium yoelii nigeriensis. Description: Antimalarial activity as reduced parasitaemia against Plasmodium yoelii nigeriensis MDR infected Swiss mice (Mus musculus) at 100 mg/kg peroral dose for 4 days. Also on record: scale not given: the % may be the effect or the level left. Particulars: route oral. It counts as functional. In outline:
as §1

A further data set deals with Mus musculus. Description: Toxicity against Plasmodium yoelii nigeriensis MDR infected Swiss mice (Mus musculus) assessed as death at 100 mg/kg, perorally. The format is organism-based. Also noted: dose 100 mg/kg, route oral. Particulars: in vivo, po.
In data set [4] the test system is Plasmodium falciparum. Description: Antimalarial activity after 72 hrs against chloroquine-sensitive Plasmodium falciparum 3D7 infected erythrocytes by MSF assay. Particulars: 3D7, 72 h. The format is functional, organism-based. In outline:
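P. falciparum 3D7 kept in RPMI with gentamicin 40 µg/mL, Fungizone 0.25 µg/mL and 10% FBS (pH 7.2) at 37 °C under CO2. Twofold serial dilutions over seven concentrations, top 10–500 ng/mL, duplicate wells; 2.5% haematocrit, 0.5% parasitaemia; 72 h. SYBR Green I in lysis buffer (Tris pH 7.5, EDTA, saponin, Triton X-100), 1 h at room temperature, fluorescence read; IC50 by logit regression.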

The nature of data set [5]: Selectivity index, ratio of CC50 for african green monkey (Cercopithecus aethiops) Vero C1008 cells to IC50 for chloroquine-sensitive Plasmodium falciparum 3D7. It counts as functional. In outline:
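Vero C1008 cells exposed to serially diluted compound, highest 100 µg/mL, for 72 h; MTT read-out; CC50 = concentration killing 50% of cells. SI = CC50/IC50, with IC50 from the SYBR Green I assay on 3D7.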

In brackets after ≈: the same amount, converted by molar mass. Where only a bound is given, the exact number is not on record here.

Broadly, the MIC is the lowest concentration found to suppress growth. The compound `Cc1ccc(Nc2ncnc3ccc(NC(=O)Nc4ccc(C)c(Cl)c4)cc23)cc1` displayed an MIC against Plasmodium falciparum [1] of 0.5 µg/mL (≈ 1.2 µM). In addition, the results for the Activity (in the data set with Plasmodium yoelii; in data set [2]) were 3.38% and 10.82%, respectively. For the compound `Cc1ccc(Nc2ncnc3ccc(NC(=O)Nc4ccc(Cl)c(Cl)c4)cc23)cc1`, the MIC in the data set on Plasmodium falciparum [1] amounted to 1 µg/mL (≈ 2.28 µM). Consider `O=C(Nc1ccc(Cl)c(Cl)c1)Nc1ccc2ncnc(Nc3ccccc3)c2c1`, for which, in the data set on Plasmodium falciparum [1], it took 10 µg/mL (≈ 23.6 µM) to inhibit growth (MIC). `N#Cc1cccc(NC(=O)Nc2ccc3ncnc(Nc4cccc(F)c4)c3c2)c1` returned an MIC against Plasmodium falciparum [1] of 0.5 µg/mL (≈ 1.26 µM). Also, the Activity is given as 46.4% in data set [3] and “Toxic” in the data set with Mus musculus. For `O=C(Nc1ccc(Cl)cc1)Nc1ccc2ncnc(Nc3cccc(Cl)c3)c2c1`, the minimum inhibitory concentration (MIC) in the data set with Plasmodium falciparum [1] is greater than 10 µg/mL. On the same count and under the same terms, to `COc1ccc(Nc2ncnc3ccc(NC(=O)Nc4ccc(Br)cc4)cc23)cc1` belongs 1 µg/mL (≈ 2.15 µM); to `Cc1ccc(NC(=O)Nc2ccc3ncnc(Nc4ccccc4)c3c2)cc1Cl`, 1 µg/mL (≈ 2.48 µM). The IC50 is the midpoint of a concentration-inhibition curve. `Cc1ccc(NC(=O)Nc2ccc3ncnc(Nc4cccc(F)c4)c3c2)cc1Cl`: in the data set on Plasmodium falciparum [1], the MIC came out at 0.25 µg/mL (≈ 0.593 µM). This compound registered an IC50 in the data set with Plasmodium falciparum [4] of 0.147 µg/mL (≈ 0.348 µM). Also, the “Ratio CC50/IC50” value in data set [5] was 76.6. With `O=C(Nc1ccc(Br)cc1)Nc1ccc2ncnc(Nc3ccc(Cl)cc3)c2c1`, in the data set on Plasmodium falciparum [1], the minimum inhibitory concentration (MIC) turned out to be 1 µg/mL (≈ 2.13 µM). With `COc1ccc(Nc2ncnc3ccc(NC(=O)Nc4ccc(Cl)c(Cl)c4)cc23)cc1OC`, it took 0.25 µg/mL (≈ 0.516 µM) to inhibit growth in the data set with Plasmodium falciparum [1] (MIC). In addition, in the data set with Plasmodium falciparum [4], the IC50 was found to be 0.0807 µg/mL (≈ 0.167 µM). In data set [5], the “Ratio CC50/IC50” value turned out to be 74.5. Further, the Activity amounted to 41% in data set [3] and 14% in data set [2]. In turn, `COc1ccc(Nc2ncnc3ccc(NC(=O)Nc4cccc(C#N)c4)cc23)cc1OC` had an MIC in the data set on Plasmodium falciparum [1] of 0.5 µg/mL (≈ 1.14 µM). Besides, the Activity in data set [3] worked out at 13.9%; in data set [2] it was 23.2%. With `O=C(Nc1ccc(Br)cc1)Nc1ccc2ncnc(Nc3cccc(F)c3)c2c1`, the lowest concentration to inhibit growth with Plasmodium falciparum [1] (MIC) was 0.5 µg/mL (≈ 1.11 µM).

The compound `O=C(Nc1ccc(Cl)cc1)Nc1ccc2ncnc(Nc3ccc(Cl)cc3)c2c1` gave an MIC against Plasmodium falciparum [1] of 0.5 µg/mL (≈ 1.18 µM). `COc1ccc(Nc2ncnc3ccc(NC(=O)Nc4ccc(C)c(Cl)c4)cc23)cc1`: the lowest concentration to inhibit growth against Plasmodium falciparum [1] (MIC) was 0.25 µg/mL (≈ 0.576 µM). In addition, the IC50 with Plasmodium falciparum [4] was found to be 0.05 µg/mL (≈ 0.115 µM). In addition, the “Ratio CC50/IC50” value in data set [5] turned out to be 114.9. In turn, `O=C(Nc1ccc(Br)cc1)Nc1ccc2ncnc(Nc3cccc(Cl)c3)c2c1` gave an MIC in the data set with Plasmodium falciparum [1] of 1 µg/mL (≈ 2.13 µM). With `Cc1ccc(NC(=O)Nc2ccc3ncnc(Nc4ccc(Cl)cc4)c3c2)cc1Cl`, in the data set with Plasmodium falciparum [1], the MIC worked out at 1 µg/mL (≈ 2.28 µM).

The compound `COc1ccc(Nc2ncnc3ccc(NC(=O)Nc4cccc(C(C)=O)c4)cc23)cc1` came in with an MIC against Plasmodium falciparum [1] of 10 µg/mL (≈ 23.4 µM). In the case of `Cc1ccc(Nc2ncnc3ccc(NC(=O)Nc4ccc(Cl)cc4)cc23)cc1`, in the data set with Plasmodium falciparum [1], the MIC is 1 µg/mL (≈ 2.48 µM). The compound further registered a half-maximal inhibitory concentration (IC50) in the data set with Plasmodium falciparum [4] of 0.0771 µg/mL (≈ 0.191 µM). Also, the “Ratio CC50/IC50” value in data set [5] came to 126.3. As for `O=C(Nc1ccc(Cl)c(Cl)c1)Nc1ccc2ncnc(Nc3ccc(F)cc3)c2c1`, the MIC against Plasmodium falciparum [1] worked out at 10 µg/mL (≈ 22.6 µM).

Consider `COc1ccc(Nc2ncnc3ccc(NC(=O)Nc4ccc(Cl)cc4)cc23)cc1`, for which, in the data set on Plasmodium falciparum [1], the MIC amounted to 0.25 µg/mL (≈ 0.595 µM). For the same compound, in the data set with Plasmodium falciparum [4], the IC50 turned out to be 0.094 µg/mL (≈ 0.224 µM). Besides, in data set [5], the “Ratio CC50/IC50” value worked out at 435.1. `O=C(Nc1cc(Cl)cc(Cl)c1)Nc1ccc2ncnc(Nc3cccc(F)c3)c2c1` had an MIC against Plasmodium falciparum [1] greater than 10 µg/mL. `Cc1ccc(NC(=O)Nc2ccc3ncnc(Nc4cccc(Cl)c4)c3c2)cc1Cl`: the MIC in the data set on Plasmodium falciparum [1] stood at 10 µg/mL (≈ 22.8 µM). On to `CC(=O)c1ccc(NC(=O)Nc2ccc3ncnc(Nc4ccc(C)cc4)c3c2)cc1`, for which the MIC against Plasmodium falciparum [1] is 2 µg/mL (≈ 4.86 µM). The same measure, in the same setting: under `N#Cc1cccc(NC(=O)Nc2ccc3ncnc(Nc4ccccc4)c3c2)c1` stands 0.5 µg/mL (≈ 1.31 µM); under `COc1ccc(Nc2ncnc3ccc(NC(=O)Nc4ccc(C(C)=O)cc4)cc23)cc1OC`, 10 µg/mL (≈ 21.9 µM). Compound `COc1cccc(Nc2ncnc3ccc(NC(=O)Nc4ccc(Br)cc4)cc23)c1` had an MIC against Plasmodium falciparum [1] of 2 µg/mL (≈ 4.31 µM). Same read-out and setting: under `COc1cccc(Nc2ncnc3ccc(NC(=O)Nc4ccc(Cl)c(Cl)c4)cc23)c1` stands 2 µg/mL (≈ 4.4 µM). With `COc1cccc(Nc2ncnc3ccc(NC(=O)Nc4ccc(C(C)=O)cc4)cc23)c1`, in the data set on Plasmodium falciparum [1], the MIC is greater than 10 µg/mL. In the case of `COc1cccc(Nc2ncnc3ccc(NC(=O)Nc4ccc(Cl)cc4)cc23)c1`, the MIC in the data set with Plasmodium falciparum [1] turned out to be 0.25 µg/mL (≈ 0.595 µM). This compound came in with an IC50 with Plasmodium falciparum [4] of 0.159 µg/mL (≈ 0.377 µM). Also, the “Ratio CC50/IC50” value in data set [5] was determined as 378.9. With `CCN(CC)CCCC(C)Nc1ccnc2cc(Cl)ccc12` (stereo not given) [CHLOROQUINE], the MIC in the data set with Plasmodium falciparum [1] is 0.125 µg/mL (≈ 0.391 µM).

Source of the values: ChEMBL document CHEMBL1139315, “Search for new pharmacophores for antimalarial activity. Part II: synthesis and antimalarial activity of new 6-ureido-4-anilinoquinazolines” (Bioorg Med Chem, 2009).
